In publication PMC10053325 (Cell chemical biology, 2020):
Residue numbers refer to the chain shown, from its start.

Legend:
SMAD4^R361H-SMAD3 PPI [1] = molecular target: T1, SMAD4^R361H-SMAD3 PPI (Homo sapiens, UniProt Q13485, R361H); assay: TR-FRET assay for SMAD4^R361H/SMAD3 PPI in HEK293T cell lysate; format: binding; details: primary screening, compounds 20 μM
Target sequence in this assay (P84022 whole entry partner, one chain of several): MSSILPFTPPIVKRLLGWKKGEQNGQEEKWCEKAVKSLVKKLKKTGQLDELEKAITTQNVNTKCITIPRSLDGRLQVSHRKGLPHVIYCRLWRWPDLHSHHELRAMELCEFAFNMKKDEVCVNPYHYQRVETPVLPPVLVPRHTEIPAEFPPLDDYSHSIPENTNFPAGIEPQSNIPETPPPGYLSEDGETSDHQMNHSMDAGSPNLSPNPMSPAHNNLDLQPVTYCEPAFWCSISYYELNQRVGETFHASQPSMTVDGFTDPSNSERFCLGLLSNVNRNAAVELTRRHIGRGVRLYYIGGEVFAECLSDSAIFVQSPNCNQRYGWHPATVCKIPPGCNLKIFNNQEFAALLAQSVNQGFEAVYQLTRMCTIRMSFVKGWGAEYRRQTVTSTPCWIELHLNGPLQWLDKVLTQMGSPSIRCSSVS

[2] = molecular target: SMAD4^R361H interaction with R-SMADs (Homo sapiens, UniProt Q13485, R361H); assay: R-SMADs selectivity profiling by TR-FRET; format: binding; details: dose-response AUC; SMAD1/2/3/5/8
[3] = tested on: isogenic HCT116 R361H cells; assay: Colony formation assay; format: cell-based, human; details: TGF-β 10 ng/mL, Ro-31-8220 1 μM, Go-6983 10 μM, 15-day treatment
Summary of the method: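 Single-cell suspensions seeded at 1,000 to 2,000 cells/well in 6-well plates, treated next day with TGF-β, test compound, or the combination. Agent-containing medium renewed every 3 days for 15 days. Colonies stained with crystal violet and colony area quantified from images. Mean ± SD, three independent experiments; Student's t-test.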

SMAD4^D351H/SMAD3 PPI = SMAD4^D351H/SMAD3 PPI (Homo sapiens, UniProt Q13485, D351H); assay: GST pull-down assay of GST-SMAD4-D351H with VF-SMAD3 in cell lysate; format: binding; details: versus DMSO control
Summary of the method: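 HEK293T cells co-transfected with Venus-flag-SMAD3 and mutant GST-SMAD4 and lysed after 48 h in 0.5% Triton X-100 buffer (20 mM Tris-HCl, 150 mM NaCl, 5% glycerol, 2 mM EDTA). Lysate incubated with test compound 3 h rotating at 4°C, then glutathione beads 2 h at 4°C. Beads washed three times, boiled in SDS buffer, and bound SMAD3 detected by western blot.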

[4] = tested on: SMAD4/SMAD3 transcriptional activity (SBE-luc); assay: SBE-driven luciferase reporter assay; format: cell-based, human; details: isogenic HCT116 R361H cells pre-treated with compound
Summary of the method: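 […] cells in 6-well plates co-transfected with SBE4-Luc (1 μg) and Renilla (0.1 μg) plasmids. After 24 h, cells pretreated 6 h with test compound, then stimulated with TGF-β for 18 h. Dual-Glo read-out as Firefly/Renilla ratio, expressed as TGF-β-induced fold-of-change; assays repeated three times.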

SMAD4^R361H = molecular target: T2, SMAD4^R361H (Homo sapiens, UniProt Q13485, R361H); assay: Cycloheximide; format: cell-based; details: RCM-1 cells, CHX chase
T2 sequence (Q13485 1-552 R361H): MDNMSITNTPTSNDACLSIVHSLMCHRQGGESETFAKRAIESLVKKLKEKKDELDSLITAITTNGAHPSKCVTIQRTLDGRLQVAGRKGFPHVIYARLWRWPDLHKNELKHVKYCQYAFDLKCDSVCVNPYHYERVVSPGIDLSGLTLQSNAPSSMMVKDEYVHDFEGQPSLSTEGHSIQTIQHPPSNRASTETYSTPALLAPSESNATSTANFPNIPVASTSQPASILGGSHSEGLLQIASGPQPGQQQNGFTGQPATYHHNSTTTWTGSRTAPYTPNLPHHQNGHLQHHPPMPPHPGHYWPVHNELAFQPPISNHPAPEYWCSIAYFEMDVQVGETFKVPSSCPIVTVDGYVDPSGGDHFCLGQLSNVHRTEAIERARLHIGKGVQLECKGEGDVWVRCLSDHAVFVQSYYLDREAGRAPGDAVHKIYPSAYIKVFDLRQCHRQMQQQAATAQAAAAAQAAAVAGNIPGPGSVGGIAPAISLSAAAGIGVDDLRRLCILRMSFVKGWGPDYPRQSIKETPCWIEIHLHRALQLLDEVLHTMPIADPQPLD
Summary of the method: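 RCM-1 cells grown 24 h in 24-well plates, then given 100 μg/mL cycloheximide with test compound or DMSO. At each time point cells scraped into 2X SDS sample buffer and boiled 5 min. Run on 10% SDS-PAGE and blotted with anti-SMAD4; SMAD4 densitometry normalized to β-actin. Performed three times.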

[5] = tested on: isogenic HCT116 R361H cells; assay: Flow cytometry-based cell-cycle analysis; design: species or system human; details: TGF-β 10 ng/mL, Ro-31-8220 1 μM, Go-6983 10 μM
Summary of the method: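 Cells serum-starved 24 h, then placed in 10% FBS medium with TGF-β (10 ng/mL) and/or test compound for 24 h. Fixed in 70% ethanol overnight at 4°C, RNase-treated (1 mg/ml, 30 min, 37°C), stained with 40 μg/ml PI for 30 min. 5,000 cells per sample analysed by flow cytometry; % G1/S given as mean ± SD of three independent experiments.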

[6] = tested on: isogenic HCT116 cells (SMAD4 WT, null, R361H); assay: Cell viability assay; format: cell-based, human
Summary of the method: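 Isogenic HCT116 WT, SMAD4-null and R361H cells given TGF-β (10 ng/mL), test compound, or both; vehicle/DMSO controls. CellTiter-Blue added and incubated at 37°C. Fluorescence read at Ex 545/Em 615 nm, medium-only blank subtracted, normalized to untreated controls (% C). Mean ± SD of three independent experiments; Student's t-test.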

[7] = tested on: isogenic HCT116 R361H cells; assay: Transcriptome profiling; format: cell-based, human; details: TGF-β 10 ng/mL, compound 1 μM
[8] = tested on: isogenic HCT116 cells (SMAD4 R361H, null); assay: Western blot of TGF-β-induced p15, p21, N-cadherin and Vimentin proteins; format: cell-based, human; details: R361H mutant cells, TGF-β 10 ng/mL, compound 1 μM
Summary of the method: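 Isogenic HCT116 SMAD4-null or R361H cells treated with TGF-β (10 ng/mL) and/or test compound (1 μM). Lysates run on 10% SDS-PAGE and transferred to nitrocellulose (100 V, 2 h, 4°C). Membranes blocked 1 h in 5% milk/TBST, probed overnight at 4°C, and developed by chemiluminescence. Representative of three independent experiments.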

SMAD4^R361H-SMAD3 PPI [9] = molecular target: T1, SMAD4^R361H-SMAD3 PPI; assay: Endogenous co-immunoprecipitation of SMAD4 complex in RCM-1 cells; format: cell-based; details: 10 μM for 8 h, endogenous proteins
Summary of the method: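 RCM-1 cells in 100 mm dishes exposed to 10 μM test compound or DMSO for 8 h, then lysed in PBS by sonication. About 1.5 mg total protein per IP incubated with antibody overnight at 4 °C, then with protein […] agarose beads 4 h at 4 °C. Beads washed four times in PBS; eluates probed for SMAD3 by western blot.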
Target sequence in this assay (P84022 2-425 partner limits assumed, one chain of several): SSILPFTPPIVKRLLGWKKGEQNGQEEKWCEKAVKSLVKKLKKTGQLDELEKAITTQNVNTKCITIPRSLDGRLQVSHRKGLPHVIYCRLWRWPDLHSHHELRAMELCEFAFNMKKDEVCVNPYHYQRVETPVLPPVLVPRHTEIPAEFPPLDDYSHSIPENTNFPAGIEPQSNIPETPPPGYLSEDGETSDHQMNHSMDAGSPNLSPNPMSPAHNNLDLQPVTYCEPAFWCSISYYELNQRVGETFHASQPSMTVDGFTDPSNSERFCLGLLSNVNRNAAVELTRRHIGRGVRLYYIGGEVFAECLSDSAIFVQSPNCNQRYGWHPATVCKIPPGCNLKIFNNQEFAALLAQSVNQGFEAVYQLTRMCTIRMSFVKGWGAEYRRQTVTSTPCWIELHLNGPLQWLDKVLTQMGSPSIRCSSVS

SMAD4 WT = molecular target: T3, SMAD4 WT (Homo sapiens, UniProt Q13485); assay: Cellular thermal shift assay; format: cell-based; details: HCT116 cells, 10 μM for 8 h, compared with the DMSO control
T3 sequence (Q13485 1-552): T2 sequence (Q13485 1-552 R361H) with H361R
Summary of the method: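 Cells at 60% confluency in 100 mm dishes given 10 μM test compound for 8 h. Pellets in PBS aliquoted and heated at 45~65 °C for 3 min, lysed by three liquid nitrogen/25 °C freeze-thaw cycles, spun 20,000g for 20 min at 4 °C. Soluble SMAD protein western-blotted with actin loading control. Thermal curves from densitometry; mean ± SD, three independent experiments.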

Sequence of SMAD4^D351H/SMAD3 PPI (Q13485 whole entry D351H): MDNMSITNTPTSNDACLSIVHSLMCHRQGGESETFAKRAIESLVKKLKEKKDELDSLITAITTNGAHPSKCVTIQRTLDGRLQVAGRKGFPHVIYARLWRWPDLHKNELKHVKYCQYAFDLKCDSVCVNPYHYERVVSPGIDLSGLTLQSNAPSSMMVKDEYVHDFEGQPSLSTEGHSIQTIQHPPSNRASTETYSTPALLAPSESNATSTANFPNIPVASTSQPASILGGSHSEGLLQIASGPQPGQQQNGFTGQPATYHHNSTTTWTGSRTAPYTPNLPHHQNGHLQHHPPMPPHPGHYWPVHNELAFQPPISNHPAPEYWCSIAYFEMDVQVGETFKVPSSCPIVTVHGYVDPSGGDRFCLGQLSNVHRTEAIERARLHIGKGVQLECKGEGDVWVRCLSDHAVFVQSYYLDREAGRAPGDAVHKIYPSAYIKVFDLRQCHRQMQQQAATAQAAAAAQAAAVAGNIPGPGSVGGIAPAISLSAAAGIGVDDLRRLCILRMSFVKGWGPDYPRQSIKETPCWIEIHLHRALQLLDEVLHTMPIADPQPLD
Sequence of SMAD4^D351H/SMAD3 PPI (P84022 whole entry partner): as the sequence (P84022 whole entry partner, one chain of several) above
Sequence of SMAD4^R361H interaction with R-SMADs (P84022 whole entry partner, one chain of several): as above

SMILES	potentiation effect (ΔTR-FRET) compared with the DMSO control (SMAD4^R361H-SMAD3 PPI [1])	compound-induced TR-FRET signal for SMAD4^R361H with SMAD3 compared with other R-SMADs [2]	colony area in combination with TGF-β [3]	SMAD3 level in the D351H GST pull-down complex (SMAD4^D351H/SMAD3 PPI)	TGF-β-induced SBE-luc activity [4]	SMAD4^R361H protein half-life compared with DMSO control (SMAD4^R361H)	SMAD4^R361H protein half-life (SMAD4^R361H; compound-treated)	sensitivity to TGF-β-induced G1/S cell-cycle arrest [5]	sensitivity to TGF-β-induced growth suppression (cell viability) ([6]; SMAD4 R361H cells, with TGF-β 10 ng/mL, Ro-31-8220 1 μM, Go-6983 10 μM)	growth inhibition, compound alone ([6]; SMAD4 WT, null and R361H cells, 1 μM)	response to TGF-β in terms of DEGs [7]	TGF-β-induced expression of p15, p21, N-cadherin and Vimentin proteins [8]	amount of SMAD3 in the SMAD4-R361H immune-complex (SMAD4^R361H-SMAD3 PPI [9])	increase of Tm (ΔTm) of SMAD4 WT (SMAD4 WT)
COc1ccc2c(c1)c(C1=C(c3c[nH]c4ccccc34)C(=O)NC1=O)cn2CCCN(C)C [Go-6983]	> 40%	significantly higher	A similar effect	significantly restored										
Cn1cc(C2=C(c3cn(CCCSC(=N)N)c4ccccc34)C(=O)NC2=O)c2ccccc21 [Ro-31-8220]	> 40%	significantly higher	significantly decreased colony area	significantly restored	restored to a level similar to that of the WT cells	no significant difference	about 2 h	regained sensitivity	restored the sensitivity	did not result in any significant growth inhibition	reestablished to a similar degree to that of WT cells	significant increase	drastically restored	but not WT or SMAD3
